The values that follow come from ChEMBL document CHEMBL1128681, “Studies on the monoamine oxidase (MAO)-catalyzed oxidation of phenyl-substituted 1-methyl-4-phenoxy-1,2,3,6-tetrahydropyridine derivatives: factors contributing to MAO-A and MAO-B selectivity” (J Med Chem, 1995).

Data set [1] concerns the target T1, Amine oxidase [flavin-containing] B (Bos taurus, UniProt P56560).
T1 sequence (P56560 whole entry): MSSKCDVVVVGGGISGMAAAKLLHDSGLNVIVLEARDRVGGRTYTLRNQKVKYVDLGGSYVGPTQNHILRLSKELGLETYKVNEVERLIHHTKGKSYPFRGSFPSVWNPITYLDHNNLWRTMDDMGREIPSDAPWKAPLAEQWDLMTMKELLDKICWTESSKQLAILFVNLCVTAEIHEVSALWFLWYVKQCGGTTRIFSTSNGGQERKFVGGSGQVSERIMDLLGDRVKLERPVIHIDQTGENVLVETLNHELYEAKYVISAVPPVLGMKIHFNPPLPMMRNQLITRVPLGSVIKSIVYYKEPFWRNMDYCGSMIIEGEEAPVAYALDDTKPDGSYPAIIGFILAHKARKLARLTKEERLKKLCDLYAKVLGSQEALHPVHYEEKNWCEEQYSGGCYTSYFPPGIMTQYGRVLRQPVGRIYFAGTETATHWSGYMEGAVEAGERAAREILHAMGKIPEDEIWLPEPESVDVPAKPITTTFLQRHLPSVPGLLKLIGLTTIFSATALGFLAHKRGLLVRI
Put plainly: Ratio of catalytic constant and Michaelis-Menten constant for MAO-B. As to conditions: cattle. In outline: (§1)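 MAO-B at 0.08 μM final; activity was calibrated with MPTP at 30 °C and the preparation was stored at –15 °C. Substrate range 100–2000 μM in 100 mM sodium phosphate pH 7.4, with spectrophotometric initial oxidation rates. KM and kcat derived from double-reciprocal plots, and kcat/KM calculated from them.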

In data set [2] the target is T2, Amine oxidase [flavin-containing] A (Homo sapiens, UniProt P21397).
T2 sequence (P21397 whole entry): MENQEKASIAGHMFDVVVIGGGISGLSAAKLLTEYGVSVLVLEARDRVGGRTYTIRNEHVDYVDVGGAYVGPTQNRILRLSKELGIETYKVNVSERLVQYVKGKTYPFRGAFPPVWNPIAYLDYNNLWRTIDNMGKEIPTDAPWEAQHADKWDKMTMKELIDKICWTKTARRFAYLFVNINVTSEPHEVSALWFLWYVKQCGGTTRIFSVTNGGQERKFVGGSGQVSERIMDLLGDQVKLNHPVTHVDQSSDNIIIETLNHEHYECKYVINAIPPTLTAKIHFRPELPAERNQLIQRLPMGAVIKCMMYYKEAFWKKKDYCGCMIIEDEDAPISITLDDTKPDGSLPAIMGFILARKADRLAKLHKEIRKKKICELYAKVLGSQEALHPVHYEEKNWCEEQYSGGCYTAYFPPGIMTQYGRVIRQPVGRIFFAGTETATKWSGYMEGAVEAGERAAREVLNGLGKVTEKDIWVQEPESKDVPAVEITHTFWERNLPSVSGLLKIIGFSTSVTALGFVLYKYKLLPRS
As to the kind of experiment: Ratio of catalytic constant and Michaelis-Menten constant for MAO-A. Put shortly:
(§2)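 MAO-A at 0.16 μM final, raised to 0.32 μM for one slowly oxidized substrate. The MAO-A preparation was diluted with 3 volumes of phosphate buffer just before use, and its activity was re-checked bimonthly with kynuramine at 30 °C. Substrates at 100–2000 μM in 100 mM sodium phosphate pH 7.4; initial rates by spectrophotometry. kcat and KM from double-reciprocal plots; kcat/KM as their ratio.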

Data set [3] deals with T1, Amine oxidase [flavin-containing] B. As to the kind of experiment: Kinetic value evaluated as catalyzed oxidation rate (kcat). The note with it: cattle. In outline:
(§3)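 kcat from initial oxidation rates, read by spectrophotometer, with test compounds at 100–2000 μM final in 100 mM sodium phosphate pH 7.4, using 0.16 μM MAO-A or 0.08 μM MAO-B. kcat and KM came from double-reciprocal plots. Repeat determinations were made on selected substrates at different times.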

Data set [4] has the same target. Put plainly: (§4) Michaelis-Menten constant for Monoamine oxidase B catalyzed oxidation (KM). The note with it: cattle. In outline:
as §1

For data set [5], the target named is T2, Amine oxidase [flavin-containing] A. As to the kind of experiment: Kinetic value evaluated as catalyzed oxidation (kcat). In outline: as §3
The target is the same in data set [6]. Put plainly: Michaelis-Menten constant for Monoamine oxidase A-catalyzed oxidation (KM). Put shortly:
as §2

For data set [7], the target named is T3, Monoamine oxidase B (amine oxidase [flavin-containing] B) (Bos taurus, UniProt P56560).
T3 sequence (P56560 whole entry): T1 sequence (P56560 whole entry)
The description is as §4. The note with it: cattle. Put shortly:
as §1

For data set [8], the target named is T4, Monoamine oxidase A (amine oxidase [flavin-containing] A) (Homo sapiens, UniProt P21397).
T4 sequence (P21397 whole entry): T2 sequence (P21397 whole entry)
As to the kind of experiment: Michaelis-Menten constant for Monoamine oxidase A catalyzed oxidation (Km). In outline:
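MAO-A preparation, viscous, diluted with 3 volumes of phosphate buffer just before use; activity standardised with kynuramine at 30 °C. Substrates as oxalate salts at 100–2000 μM final in 100 mM sodium phosphate, pH 7.4, with 0.16 μM MAO-A. Initial oxidation rates were followed spectrophotometrically, and Km came from double-reciprocal plots.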

In general, Km refers to the substrate concentration at which the rate is half of its maximum.

Each structure is given as a SMILES string.

`CN1CC=C(Oc2ccccc2)CC1`: the figures for the “k cat/Km” value in data set [1] and in data set [2] were 69180 M⁻¹ s⁻¹ and 39320 M⁻¹ s⁻¹, respectively. For the same compound, the k cat in data set [3] stood at 4.02 s⁻¹; in data set [5] it was 2.17 s⁻¹. Besides, the Km in data set [4] came out at 58 µM; in data set [6], 55 µM.

Turning to `CN1CC=C(Oc2ccc(-c3ccccc3)cc2)CC1`, the “k cat/Km” value came to 6050 M⁻¹ s⁻¹ in data set [1] and 28500 M⁻¹ s⁻¹ in data set [2]. Also, the k cat in data set [3] amounted to 1.72 s⁻¹; in data set [5] it was 2.88 s⁻¹. For the same compound, the Km came to 284 µM in data set [4] and 101 µM in data set [6].

Take `CN1CC=C(c2ccccc2)CC1`: the “k cat/Km” value in data set [1] came to 23850 M⁻¹ s⁻¹; in data set [2] it was 783 M⁻¹ s⁻¹. Besides, the results for the k cat in data set [3] and in data set [5] were 4.55 s⁻¹ and 0.517 s⁻¹, respectively. Moreover, the Km in data set [7] was determined as 191 µM; in data set [8], 654 µM.
